A selection: hits, their analogues and other compounds. The true share with any hit is near 11%.
G6PDH counter = inhibits Leuconostoc G6PDH, flagging false hits in G6PDH-based assays; inhibition, % at 5 µM; AID 1020; Purified L. mesenteroides G6PDH, diaphorase/resazurin coupled fluorescence, 45 min; 200,000 tested, 0.12% active
Diaph act CS = diaphorase activation or chemical reduction counter-screen; 190,000 tested, 0.005% active; AID 1229; Diaphorase/resazurin coupled assay, resorufin fluorescence, 16 min; active compounds read high; 1 = vehicle wells, 0 = NADH-free wells; activation factor at 20 µM;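 active = diaphorase activity raised at least twofold by the compound at 20 µM; inactive = activation factor below 2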
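Material: bacterial diaphorase enzyme (C. kluyveri); amount: enzyme 0.07 U/mL final; reagent: NADH substrate 0.114 mM plus resazurin dye 0.1 mM, final; doses: single compound dose of 20 µM, 1% DMSO final; timing: 16 min enzyme reaction, ambient temperature; measured by: fluorescence of resorufin, 544 nm excitation, 590 nm emission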
WT yeast gro inh = growth inhibition of WT yeast, mitochondrial fusion screen; mitochondrial fusion phenotypic screen, WT strain; inhibition, % at 10 µM; 190,000 tested, 2.1% active; AID 1362; in the data active = inhibition above about 58%; tested in S. cerevisiae
L major viab = reduces viability of Leishmania major promastigotes; inhibition, % at 10 µM; resazurin fluorescence viability; AID 1063; 200,000 tested, 9% active;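 note: promastigotes grown with compound for 44 hours at 28 °C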
Diaphorase inh = diaphorase inhibition or chemical oxidation counter-screen | diaphorase resazurin-to-resorufin fluorescence, NADH, 16 min; bacterial (C. kluyveri) enzyme, not human | 190,000 tested, 0.69% active | inhibition, % at 20 µM;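 active = primary screen inhibition at 20 µM above a set limit, cut at about 50% in these data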
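Detection: fluorescence of resorufin formed from resazurin, Ex 544/Em 590 nm; test system: Clostridium kluyveri diaphorase enzyme; amount: 0.14 U/mL diaphorase, enzyme working solution; times: 16-min room-temperature incubation before reading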
Numbers stand for hits; n = inactive; x = no result shown. Cut-off read from the data, not from the text of the source, unless noted: active = inhibition above about 50%; inactive = the rest.

SMILES | G6PDH counter | Diaph act CS | WT yeast gro inh | L major viab | Diaphorase inh
C=CCNC(=S)N/N=C/c1ccc(-c2cccc([N+](=O)[O-])c2)o1 | n | n | n | n | n
COc1ccc(CN2CCN(CC(O)Cn3c4ccccc4c4ccccc43)CC2)cc1 (configuration not stated) | n | n | n | 99 | n
FC(F)(F)c1cc(-c2ccccc2)nc(NCC2CCCO2)n1 (configuration not stated) | n | n | n | n | n
Cc1cc(OCCCn2cnc3ccccc3c2=O)ccc1[N+](=O)[O-] | n | n | n | 59 | n
CNC(=S)N/N=C1\CC(c2ccccc2)Oc2ccccc21 (configuration not stated) | n | n | n | n | n
CC(C)OC(=O)c1c(N)n(CCCN2CCOCC2)c2nc3ccccc3nc12 | n | n | n | n | n
CC1CCC2(CC1)NC(=O)N(CC(=O)N1CCc3ccccc3C1)C2=O (configuration not stated) | n | n | n | n | n
CCOC(=O)C1=C(C)NC(C)=C(C(=O)OCC)C1c1cc(N)ccc1OC(F)F | n | n | n | 54.7 | n
FC(F)(F)c1cc(-c2ccccc2)nc(NCc2cccs2)n1 | n | n | 70.2 | n | n
Cc1ccccc1CN(c1ccc(C(=O)Nc2ccccc2C(=O)NCc2ccco2)cc1)S(C)(=O)=O | n | n | n | 81 | n
O=C(N/N=C/c1cc(Br)ccc1O)c1ccccc1Cl | n | n | n | 98 | n
NS(=O)(=O)c1ccc(NC(=O)COC(=O)CNC(=O)C23CC4CC(CC(C4)C2)C3)cc1 | n | n | n | n | n
Cc1cc(C)nc(NS(=O)(=O)c2ccc(NC(=O)C3(c4ccccc4)CCCC3)cc2)n1 | n | n | n | n | n
CCN(CC)S(=O)(=O)c1ccc(C)c(NC(=O)Cn2cnc3cc([N+](=O)[O-])ccc3c2=O)c1 | n | n | n | 72 | n
Cc1ccc2c(c1)N(CC(=O)NCCc1c[nH]c3ccccc13)C(=O)CO2 | n | n | n | 53 | n
CC[n+]1c(C=C2C=C(C)OC(C)=C2)sc2ccccc21 | n | n | 69 | 100 | n
Nc1c(C(=O)NCCN2CCOCC2)c2nc3ccccc3nc2n1CCc1ccccc1 | n | n | n | 70 | n
CN(c1ccccc1)C1CCCCC1NS(=O)(=O)c1ccc(Cl)cc1 (configuration not stated) | n | n | 65 | n | n
CCOc1cc(/C=N/NC(=O)C(=O)NCCCOC(C)C)cc(Br)c1O | n | n | n | 69.5 | n
Cn1cnnc1Sc1ccc(C(=O)NCCC23CC4CC(CC(C4)C2)C3)cc1[N+](=O)[O-] | n | n | n | 51 | n
CCOC(=O)N1CCC(N2CCN(S(=O)(=O)c3ccc(NC(C)=O)cc3)CC2)CC1 | n | n | x | n | n
O=C(CN1CCCCC1)NC(=O)NC1CCCC1 | n | n | n | n | n
CCOc1cc(N2CCOCC2)c(OCC)cc1NC(=O)CN1CCCC1 | n | n | n | n | n
COc1cccc(-n2c(SCC(=O)NCc3ccco3)nnc2-c2c[nH]c3ccccc23)c1 | n | n | n | 98 | n
O=[N+]([O-])c1ccc(O)c(/C=N/Nc2ccccn2)c1 | n | n | n | 89 | n
SMILES | G6PDH counter | Diaph act CS | WT yeast gro inh | L major viab | Diaphorase inh
O=C(c1ccc(S(=O)(=O)N2CCCCCC2)cc1)N(c1ccccn1)C1CCCCC1 | n | n | n | 56 | n
c1ccc(Nc2nc(-c3cccnc3)cs2)nc1 | n | n | n | n | n
Cc1cc(NC(=O)CSc2n[nH]c(CC(C)C)n2)no1 | n | n | n | n | n
CCn1c2ccccc2c2cc(CN3CCN(Cc4cc(OC)ccc4O)CC3)ccc21 | n | n | 60 | n | n
COc1ccc(/C=C(/NC(=O)c2cccc([N+](=O)[O-])c2)C(=O)O)cc1 | n | n | n | n | n
OC(COCc1cccs1)CN1CCN(c2cccc(C(F)(F)F)c2)CC1 (configuration not stated) | n | n | n | 84.5 | n
CCc1nnc(NC(=O)COc2ccc(N(C)S(=O)(=O)c3ccc(C)cc3)cc2)s1 | n | n | n | n | n
CC(C)Cc1nc2ccc(N)cc2[nH]1 | n | n | n | n | n
CN1CCN(c2ccc(NC(=O)c3ccc(-c4ccc(Br)cc4)o3)cc2)CC1 | n | n | n | 99 | n
O=C(O)c1ccc(CN2C(=O)c3ccccc3S2(=O)=O)cc1 | n | n | n | n | n
Cc1cccc(N(C)c2cc(C)nc3nc(C)nn23)c1 | n | n | n | n | n
CC(=O)c1nnn(-c2nc(N)nc(N(c3ccccc3)c3ccccc3)n2)c1C | n | n | n | 91.7 | n
CC12CCC(C(=O)Nc3cc(Cl)ccc3Cl)(C/C1=N\O)C2(C)C (configuration not stated) | n | n | n | n | n
O=C(NC(=S)NCCOCc1ccc(Cl)cc1)c1cccnc1 | n | n | n | n | n
COC(=O)c1c(O)c2ccccc2[nH]c1=O | n | n | n | n | n
CCOc1ccc(CSC2=NCCN2)cc1Cl | n | n | n | n | n
C(=N/Nc1nc(-c2ccccc2)cc(-c2ccccc2)n1)/c1cccnc1 | n | n | 67.7 | n | n
O=C(N1CCOCC1)N1CCN(C(c2ccccc2)c2ccccc2)CC1 | n | n | 95 | n | n
Cc1ccc(NC(=S)N(CCCN(C)C)Cc2cc3cc4c(cc3[nH]c2=O)OCO4)cc1 | n | n | n | n | n
CCCCNC(=O)COC(=O)CNC(=O)c1cc(Cl)cc([N+](=O)[O-])c1 | n | n | n | n | n
O=c1c(-c2ccc(Br)cc2)coc2c(CN3CCOCC3)c(O)ccc12 | n | n | n | 100 | n
O=C(O)CC1S/C(=N/N=C/c2ccc(-c3ccc(Cl)cc3[N+](=O)[O-])o2)NC1=O (configuration not stated) | n | n | n | 99 | n
Cc1cc(Nc2cccc(Cl)c2)nc(NCc2ccccc2)n1 | n | n | 97 | 100 | n
CC(NC(=O)c1sc2ccccc2c1Cl)C1CCCO1 (configuration not stated) | n | n | n | n | n
O=C(Nc1ccc2c(c1)OCCO2)c1cncc(Br)c1 | n | n | n | n | n
SMILES | G6PDH counter | Diaph act CS | WT yeast gro inh | L major viab | Diaphorase inh
CC(C)(C)CC(C)(C)c1ccc(O)c(CN2CCN(CCC#N)CC2)c1 | n | n | n | 97.3 | n
COc1cc(/C=N/NC(=O)Nc2cccc3nsnc23)cc(OC)c1OC | n | n | n | n | n
O=C(C1=C[C@H](c2csc3ccccc23)C[C@H](OCc2ccc(CO)cc2)O1)N1CCN(Cc2ccc3c(c2)OCO3)CC1 | n | n | 97.7 | 65.9 | n
Cc1ccc(S(=O)(=O)N(C)c2ccc(C(=O)Nc3c(C)n(C)n(-c4ccccc4)c3=O)cc2)cc1 | n | n | n | n | n
O=C(CSc1nnc2c(Cl)cc(Cl)cn12)N1CCN(c2ccc(F)cc2)CC1 | n | n | n | 53 | n
O=c1[nH]n(-c2cccc3cccnc23)c(=O)c2ccccc12 | n | n | n | n | n

From PubChem
